# From ChEMBL document CHEMBL2021820, “Synthesis, vasorelaxant activity, and molecular modeling study of some new phthalazine derivatives” (Eur J Med Chem, 2012)
# Counter-ions that a name gives are not always drawn.
# Tested on: Thoracic aorta
# Assay: Ratio of IC50 for prazosin to IC50 for compound in noradrenaline-contracted Wister rat thoracic aorta rings
# Type: functional
row,Compound,Ratio IC50
1,CN1CCN(CC(=O)NNc2nncc3ccccc23)CC1,3
2,COc1ccccc1N1CCN(CCC(=O)NNc2nncc3ccccc23)CC1,5

# Tested on: Thoracic aorta
# Assay: Vasorelaxant activity in Wister rat thoracic aorta rings assessed as reduction in maximal noradrenaline-induced spasms
# Type: functional, tissue-based
# Outline: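 Aortic preparations equilibrated for 2 h at 2 g resting tension. Contraction to norepinephrine hydrochloride (10^-6 M) was recorded before and after exposure to increasing concentrations of compound. Compounds came from a 0.01 M DMSO stock. Vehicle controls used DMSO alone at matching concentrations.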
row,Compound,IC50 [µM]
1,O=C(CN1CCN(c2cccc(C(F)(F)F)c2)CC1)NNc1nncc2ccccc12,410
2,O=C(CCN1CCOCC1)NNc1nncc2ccccc12,580
3,O=C(CN1CCN(c2ccc(Cl)cc2)CC1)NNc1nncc2ccccc12,450
4,COc1ccccc1N1CCN(CC(=O)NNc2nncc3ccccc23)CC1,550
5,CCOC(=O)N1CCN(CCC(=O)NNc2nncc3ccccc23)CC1,> 1000
6,COc1cc2nc(N3CCN(C(=O)c4ccco4)CC3)nc(N)c2cc1OC [PRAZOSIN HYDROCHLORIDE],480
7,O=C(CN1CCN(c2ccccc2)CC1)NNc1nncc2ccccc12,560
8,O=C(CCN1CCN(c2ccccc2)CC1)NNc1nncc2ccccc12,270
9,CN1CCN(CC(=O)NNc2nncc3ccccc23)CC1,160
10,O=C(CN1CCOCC1)NNc1nncc2ccccc12,430
11,O=C(Cn1ccnc1)NNc1nncc2ccccc12,610
12,CN1CCN(CCC(=O)NNc2nncc3ccccc23)CC1,360
13,COc1ccccc1N1CCN(CCC(=O)NNc2nncc3ccccc23)CC1,100
14,O=C(CCN1CCN(c2cccc(C(F)(F)F)c2)CC1)NNc1nncc2ccccc12,500
15,CCOC(=O)N1CCN(CC(=O)NNc2nncc3ccccc23)CC1,> 1000
16,O=C(CCn1ccnc1)NNc1nncc2ccccc12,810
17,O=C(CCN1CCN(c2ccc(Cl)cc2)CC1)NNc1nncc2ccccc12,700
